Assay outcomes (PubChem)
PAFAH1B3 inh: PAFAH1B3 (human) inhibition; recombinant PAFAH1B3, FP-rhodamine probe, fluorescence polarization; AID 492972; 0.28% of 340,000 active; Q15102; inhibition, % at 3.39 µM;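 active means inhibition above the screen-wide average of all tested compounds plus 3 SD, cut at about 25% in these data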;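 further: 0% = enzyme with DMSO only and 100% = wells lacking PAFAH1B3 protein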
UCH37 inh: human UCH37 deubiquitinating enzyme inhibition; Q9Y5K5; purified proteasome/UCH37, Ub-AMC cleavage fluorescence; inhibition, % (concentration not given with the values); 0.33% of 330,000 active; AID 588478;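 active means mean inhibition over replicate wells above about 20%, limit read from the data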;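 further: 0% = compound-free wells with enzyme and 100% = wells lacking proteasome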
Target sequence (Q9Y5K5 whole entry, looked up): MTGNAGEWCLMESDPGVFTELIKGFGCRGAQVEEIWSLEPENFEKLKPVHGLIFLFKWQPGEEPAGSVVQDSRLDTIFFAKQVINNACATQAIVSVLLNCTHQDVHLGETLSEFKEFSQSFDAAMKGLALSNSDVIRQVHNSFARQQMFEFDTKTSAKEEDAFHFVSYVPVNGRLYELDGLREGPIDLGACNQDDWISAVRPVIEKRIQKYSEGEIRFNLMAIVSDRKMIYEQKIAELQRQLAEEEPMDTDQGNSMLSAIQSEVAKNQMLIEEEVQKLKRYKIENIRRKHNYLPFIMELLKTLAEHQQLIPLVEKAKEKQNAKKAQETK
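Material: human UCH37 enzyme supplied as purified proteasome complex / Amount: 0.15 nM proteasome as dispensed / Buffer or medium: pH 7.4 Tris-HCl (50 mM) with ovalbumin, ATP-MgCl2, DTT / Times: preincubation 30 min, reaction 25 min, room temperature / Technique: AMC fluorescence from Ub-AMC cleavage, excitation 355 nm, emission 460 nm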
pPAFAH FP inh: pPAFAH (human) enzyme inhibition; Q13093; 1.5% of 330,000 active; inhibition, % at 3.39 µM; recombinant pPAFAH, FP-rhodamine probe fluorescence polarization; AID 463082;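 active means inhibition above the mean inhibition across the screen plus 3 SD, cut at about 25% in these data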;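 further: inhibitors block binding of the rhodamine activity-based probe so polarization drops; 0% = enzyme with DMSO and 100% = wells lacking pPAFAH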
PAFAH2 inh: PAFAH2 (human) inhibition; Q99487; recombinant PAFAH2, FP-rhodamine activity probe, fluorescence polarization; inhibition, % at 3.39 µM; 0.99% of 340,000 active; AID 492956;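 active means inhibition above the mean over all tested compounds plus 3 SD, cut at about 30% in these data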;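 further: inhibitors block probe labeling of enzyme so polarization drops; 0% = enzyme with DMSO and 100% = wells lacking PAFAH2 protein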
GRIN3A LBD mod: NR3A (human) ligand-binding domain modulation; NR3A LBD differential scanning fluorimetry, Tm shift; 0% = protein alone, 100% = glycine-bound protein; AID 1259313; Tm shift relative to glycine control, % at 25 µM; 2.5% of 340,000 active;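 active means melting temperature shift of at least 10% of the positive control shift, at one fixed dose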
PAFAH1B2 FP inh: PAFAH1B2 (human) inhibition | P68402 | recombinant PAFAH1B2, FP-rhodamine activity probe, fluorescence polarization | inhibition, % at 3.39 µM | 1.2% of 340,000 active | AID 492953;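 active means inhibition above the mean of all tested compounds plus 3 SD, cut at about 24% in these data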;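 further: 0% = enzyme with DMSO and 100% = wells lacking PAFAH1B2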
* hit, by the source's call; x = not tested or not shown. An excerpt weighted towards active compounds, which were near 4.8% of everything screened.

SMILES	PAFAH1B3 inh	UCH37 inh	pPAFAH FP inh	PAFAH2 inh	GRIN3A LBD mod	PAFAH1B2 FP inh
CCCC(C)n1[nH]c(=O)cc1N (stereo not given)	-1	6	-1	8	-1	0
O=C(Nc1ccc2ccccc2c1)c1ccc(NS(=O)(=O)c2ccc(Br)s2)cc1	-6	-3	11	-6	21*	-1
Cc1ccc(C=NNc2ccc3c(C(F)(F)F)cc(C(F)(F)F)nc3n2)cc1	x	4	x	x	x	x
Cc1ccc(-c2c(C(=O)NN=Cc3ccsc3)nnn2-c2nonc2N)cc1	x	3	x	x	x	x
COc1cc(C=NNC(=O)c2ccc(N)cc2)ccc1OC(=O)c1cccc(C)c1	x	-13	x	x	x	x
CCOc1ccc(-c2c(C(=O)NN=Cc3ccoc3)nnn2-c2nonc2N)cc1	x	2	x	x	x	x
Fc1c(F)c(C(F)(F)F)c(F)c(F)c1NN=Cc1cccs1	x	5	x	x	x	x
COc1ccc(C=NNc2nonc2N)c(OC)c1	x	1	x	x	x	x
CCOc1cccc(NC(=O)c2cccc(F)c2)c1	0	3	0	2	10*	4
CSc1nc2ccccc2cc1/C=C(\C#N)c1ccccc1	-4	-69	5	-7	19*	-2
CN(C(=O)Cc1c(C(=O)O)n(C)c2ccccc12)c1ccc(Cl)cc1	-4	2	2	4	-2	50*
CCOc1ccccc1-c1nc(-c2ccc(NC(=O)c3ccc(Br)o3)cc2)no1	x	-8	-10	x	16*	x
O=C1C=C(c2cc(C(F)(F)F)cc(C(F)(F)F)c2)C[C@@H](c2ccc(Cl)cc2)C1	7	1	5	1	13*	2
Nc1nn(-c2ccccc2)c(N)c1N=Nc1cccc(F)c1	x	8	7	x	11*	x
Cc1sc2nc(C)n(N=Cc3ccccc3O)c(=O)c2c1C	x	3	x	x	x	x
CCS(=O)(=O)c1ccc(O)c(NC(=O)/C=C/c2ccc(Cl)cc2)c1	4	7	28*	66*	-26	-4
Cc1ccc(C2=N/C(=C/N3CCOCC3)C(=O)O2)cc1	9	20*	8	-14	-1	11
COc1ccc(CC(=O)NNC(=S)Nc2ccccc2)cc1Br	0	2	-3	-3	-19	-3
COc1ccc(OCC(=O)NN=C(C)Cc2ccccc2)cc1	x	3	x	x	x	x
CCCCCCCCCc1nc2sc3c(c2c(=O)n1NC(=O)c1ccc([N+](=O)[O-])cc1)CC(C)(C)OC3	2	4	12	9	24*	2
COc1ccc([N+](=O)[O-])cc1NC(=O)Nc1cccc(Cl)c1	-11	5	3	-16	29*	-9
COC(=O)C(=NNc1ccc(C)cc1)N1CCCc2ccccc21	x	2	x	x	x	x
C=CCNC(=S)NNC(=O)C(CC(C)C)CC(C)O (stereo not given)	8	1	4	-3	-1	2
CC(=NNS(=O)(=O)c1ccc(Br)cc1)c1cccs1	x	4	x	x	x	x
O=C(CN1CCN(S(=O)(=O)c2ccccc2)CC1)NC1CC1	3	x	-3	-9	0	6
SMILES	PAFAH1B3 inh	UCH37 inh	pPAFAH FP inh	PAFAH2 inh	GRIN3A LBD mod	PAFAH1B2 FP inh
COc1cccc(NC(=O)c2ccccc2-c2nc(-c3ccc(Cl)cc3)no2)c1	-7	0	-17	-22	16*	0
COc1ccc(/C=C2\SC(=O)N(CCCC(=O)Nc3cc(Cl)ccc3C(=O)O)C2=O)cc1	2	13	-4	3	2	38*
CN(C)S(=O)(=O)c1cccc(COC(=O)c2ccc(Cl)cc2O)c1	0	2	11	2	1	4
CC(N=c1ccccn1C(=O)Nc1ccc(Cl)cc1)c1ccco1 (stereo not given)	x	2	0	x	24*	x
Cc1cc(C(F)(F)F)c(C#N)c(SCC(=O)Nc2nc3ccccc3s2)n1	1	-2	5	-13	12*	-1
Cc1cccc2sc(NC(=O)CNS(=O)(=O)c3ccc(Br)s3)nc12	2	4	-8	-8	11*	4
O=C(O)c1ccc(CN2C(=O)c3cccc4c([N+](=O)[O-])ccc(c34)C2=O)cc1	31*	-49	x	16	0	18
COc1ccccc1NS(=O)(=O)c1ccc(Cl)c(NC(=O)c2sc3cc(Cl)ccc3c2Cl)c1	-1	4	-3	8	-1	2
Cc1[nH]c2ccccc2c1/C=N/NC(=O)c1cc(-c2cccs2)[nH]n1	22	x	27*	14	21*	11
